Experimental data from ChEMBL document CHEMBL1275484, “Rifampin and rifaximin resistance in clinical isolates of Clostridium difficile” (Antimicrob Agents Chemother, 2008).
≈ marks a conversion by molar mass, not a printed value.

Legend:
Type in all cases: functional
Clostridioides difficile [1] = test: Antimicrobial activity against Clostridium difficile isolate 75 by Etest
Outline: (§1)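 Rifampin MIC by Etest on brucella blood agar, run per the strip manufacturer's instructions, against clinical isolates typed by HindIII REA.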

Clostridioides difficile [2] = test: Antimicrobial activity against Clostridium difficile isolate 37 by agar dilution method
Outline: (§2)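 MIC by CLSI reference agar dilution for anaerobes, with endpoints read per M11-A7 and C. difficile […] as control. Rifaximin was dissolved in methanol, diluted in 0.1 M phosphate buffer pH 7.4 plus 0.45% SDS, and tested at 0.0009–256 μg/ml. Rifampin was dissolved in methanol, diluted in water, and tested at 0.00001–256 μg/ml.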

Clostridioides difficile [3] = test: Antimicrobial activity against Clostridium difficile isolate 77 by agar dilution method
Outline: (§3)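 CLSI reference agar dilution for anaerobes, with endpoints read per guideline M11-A7. Rifaximin was dissolved in methanol, diluted in 0.1 M phosphate buffer pH 7.4 with 0.45% SDS, and tested at 0.0009–256 μg/ml. Rifampin was dissolved in methanol, diluted in water, and tested at 0.00001–256 μg/ml. Control strain: C. difficile ATCC 70005. Isolates were typed by HindIII REA.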

Clostridioides difficile [4] = test: Antimicrobial activity against Clostridium difficile isolate 69 by agar dilution method; outline: as §3
Clostridioides difficile [5] = test: Antimicrobial activity against Clostridium difficile isolate 46 by Etest
Outline: (§4)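 Rifampin Etest strips were run on brucella blood agar following the manufacturer's instructions to give an MIC. Clinical isolates were typed by HindIII REA.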

Clostridioides difficile [6] = test: Antimicrobial activity against Clostridium difficile isolate 23 by Etest
Outline: (§5)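 Rifampin MIC by Etest strip on brucella blood agar, run per the strip maker's instructions. Isolates were HindIII REA-typed clinical C. difficile.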

Clostridioides difficile [7] = test: Antimicrobial activity against rifaximin-resistant Clostridium difficile isolate 4 expressing RpoB S488T and R505K mutants by agar dilution method
Outline: as §2, with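 “MICs were found” for “MIC”, “by the” for “by”, “dilution method” for “dilution”, “with” for “plus”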

Clostridioides difficile [8] = test: Antimicrobial activity against Clostridium difficile isolate 59 by agar dilution method
Outline: as §3, with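 “dilution method” for “dilution”, “(pH 7.4)” for “pH 7.4”, “μg/ml.” for “μg/ml. Control strain:”, “[…] served as control.” for “70005.”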

Clostridioides difficile [9] = test: Antimicrobial activity against Clostridium difficile isolate 32 by Etest; outline: as §5
Clostridioides difficile [10] = test: Antimicrobial activity against Clostridium difficile isolate 43 by agar dilution method
Outline: as §3, with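 “dilution method” for “dilution”, “(pH 7.4)” for “pH 7.4”, “μg/ml.” for “μg/ml. Control strain:”, “[…] served as control.” for “70005.”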

Clostridioides difficile [11] = test: Antimicrobial activity against Clostridium difficile isolate 42 by agar dilution method
Outline: as §3, with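 “dilution method” for “dilution”, “(pH 7.4)” for “pH 7.4”, “μg/ml.” for “μg/ml. Control strain:”, “[…] served as control.” for “70005.”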

Clostridioides difficile [12] = test: Antimicrobial activity against Clostridium difficile isolate 11 by agar dilution method; outline: as §2
Clostridioides difficile [13] = test: Antimicrobial activity against Clostridium difficile isolate 29 by Etest; outline: as §5
Clostridioides difficile [14] = test: Antimicrobial activity against Clostridium difficile isolate 6 by Etest; outline: as §4
Clostridioides difficile [15] = test: Antimicrobial activity against Clostridium difficile isolate 80 by Etest; outline: as §1
Clostridioides difficile [16] = test: Antimicrobial activity against Clostridium difficile isolate 3 by agar dilution method; outline: as §2
Clostridioides difficile [17] = test: Antimicrobial activity against Clostridium difficile isolate 46 by agar dilution method
Outline: as §3, with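 “dilution method” for “dilution”, “(pH 7.4)” for “pH 7.4”, “μg/ml.” for “μg/ml. Control strain:”, “[…] served as control.” for “70005.”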

Clostridioides difficile [18] = test: Antimicrobial activity against Clostridium difficile isolate 31 by agar dilution method; outline: as §2
Clostridioides difficile [19] = test: Antimicrobial activity against rifaximin-resistant Clostridium difficile isolate 66 expressing RpoB D492N and R505K mutants by agar dilution method
Outline: as §2, with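 “MICs were found” for “MIC”, “by the” for “by”, “dilution method” for “dilution”, “with” for “plus”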

Clostridioides difficile [20] = test: Antimicrobial activity against Clostridium difficile isolate 2 by agar dilution method; outline: as §2
Clostridioides difficile [21] = test: Antimicrobial activity against Clostridium difficile isolate 3 by Etest; outline: as §5
Clostridioides difficile [22] = test: Antimicrobial activity against rifaximin-resistant Clostridium difficile isolate 26 expressing RpoB R505K mutant by Etest
Outline: (§6)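 Rifampin Etest on clinical C. difficile isolates typed by HindIII REA, run per the strip manufacturer's instructions on brucella blood agar, with the MIC read from the strip.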

Clostridioides difficile [23] = test: Antimicrobial activity against rifaximin-resistant Clostridium difficile isolate 64 expressing RpoB H502R mutant by agar dilution method
Outline: as §2, with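 “MICs were found” for “MIC”, “by the” for “by”, “dilution method” for “dilution”, “with” for “plus”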

Clostridioides difficile [24] = test: Antimicrobial activity against Clostridium difficile isolate 2 by Etest; outline: as §5
Clostridioides difficile [25] = test: Antimicrobial activity against Clostridium difficile isolate 43 by Etest; outline: as §4
Clostridioides difficile [26] = test: Antimicrobial activity against Clostridium difficile isolate 30 by agar dilution method; outline: as §2
Clostridioides difficile [27] = test: Antimicrobial activity against Clostridium difficile isolate 55 by agar dilution method
Outline: as §3, with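 “dilution method” for “dilution”, “(pH 7.4)” for “pH 7.4”, “μg/ml.” for “μg/ml. Control strain:”, “[…] served as control.” for “70005.”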

Clostridioides difficile [28] = test: Antimicrobial activity against Clostridium difficile isolate 61 by Etest; outline: as §4
Clostridioides difficile [29] = test: Antimicrobial activity against Clostridium difficile isolate 36 by Etest; outline: as §5
Clostridioides difficile [30] = test: Antimicrobial activity against Clostridium difficile isolate 78 by agar dilution method; outline: as §3
Clostridioides difficile [31] = test: Antimicrobial activity against Clostridium difficile isolate 49 by agar dilution method
Outline: as §3, with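 “dilution method” for “dilution”, “(pH 7.4)” for “pH 7.4”, “μg/ml.” for “μg/ml. Control strain:”, “[…] served as control.” for “70005.”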

Clostridioides difficile [32] = test: Antimicrobial activity against rifaximin-resistant Clostridium difficile isolate 17 expressing RpoB H502N and I548M mutants by agar dilution method
Outline: as §2, with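 “MICs were found” for “MIC”, “by the” for “by”, “dilution method” for “dilution”, “with” for “plus”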

Clostridioides difficile [33] = test: Antimicrobial activity against Clostridium difficile isolate 23 by agar dilution method; outline: as §2
Clostridioides difficile [34] = test: Antimicrobial activity against rifaximin-resistant Clostridium difficile isolate 4 expressing RpoB S488T and R505K mutants by Etest; outline: as §6
Clostridioides difficile [35] = test: Antimicrobial activity against Clostridium difficile isolate 36 by agar dilution method; outline: as §2
Clostridioides difficile [36] = test: Antimicrobial activity against Clostridium difficile isolate 62 by agar dilution method; outline: as §3
Clostridioides difficile [37] = test: Antimicrobial activity against Clostridium difficile isolate 51 by agar dilution method
Outline: as §3, with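 “dilution method” for “dilution”, “(pH 7.4)” for “pH 7.4”, “μg/ml.” for “μg/ml. Control strain:”, “[…] served as control.” for “70005.”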

Clostridioides difficile [38] = test: Antimicrobial activity against Clostridium difficile isolate 74 by Etest; outline: as §1
Clostridioides difficile [39] = test: Antimicrobial activity against Clostridium difficile isolate 8 by Etest; outline: as §1
Clostridioides difficile [40] = test: Antimicrobial activity against Clostridium difficile isolate 15 by Etest; outline: as §5
Clostridioides difficile [41] = test: Antimicrobial activity against rifaximin-resistant Clostridium difficile isolate 22 expressing RpoB H502N and R505K mutants by agar dilution method
Outline: as §2, with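 “MICs were found” for “MIC”, “by the” for “by”, “dilution method” for “dilution”, “with” for “plus”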

Clostridioides difficile [42] = test: Antimicrobial activity against rifaximin-resistant Clostridium difficile isolate 18 expressing RpoB R505K mutant by Etest; outline: as §6
Clostridioides difficile [43] = test: Antimicrobial activity against Clostridium difficile isolate 76 by agar dilution method; outline: as §3
Clostridioides difficile [44] = test: Antimicrobial activity against Clostridium difficile isolate 60 by Etest; outline: as §4
Clostridioides difficile [45] = test: Antimicrobial activity against Clostridium difficile isolate 33 by Etest; outline: as §5
Clostridioides difficile [46] = test: Antimicrobial activity against Clostridium difficile isolate 48 by agar dilution method
Outline: as §3, with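 “dilution method” for “dilution”, “(pH 7.4)” for “pH 7.4”, “μg/ml.” for “μg/ml. Control strain:”, “[…] served as control.” for “70005.”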

Clostridioides difficile [47] = test: Antimicrobial activity against Clostridium difficile isolate 7 by agar dilution method; outline: as §3
Clostridioides difficile [48] = test: Antimicrobial activity against rifaximin-resistant Clostridium difficile isolate 66 expressing RpoB D492N and R505K mutants by Etest; outline: as §6
Clostridioides difficile [49] = test: Antimicrobial activity against Clostridium difficile isolate 13 by Etest; outline: as §5
Clostridioides difficile [50] = test: Antimicrobial activity against Clostridium difficile isolate 33 by agar dilution method; outline: as §2

## CO[C@H]1/C=C/O[C@@]2(C)Oc3c(C)c(O)c4c(O)c(c(/C=N/N5CCN(C)CC5)c(O)c4c3C2=O)NC(=O)/C(C)=C\C=C\[C@H](C)[C@H](O)[C@@H](C)[C@@H](O)[C@@H](C)[C@H](OC(C)=O)[C@@H]1C [RIFAMPIN]
Clostridioides difficile [1]
  MIC: < 2 ng/mL
Clostridioides difficile [2]
  MIC: 0.4 ng/mL (≈ 0.486 nM)
Clostridioides difficile [3]
  MIC: 0.06 ng/mL (≈ 0.0729 nM)
Clostridioides difficile [4]
  MIC: 0.06 ng/mL (≈ 0.0729 nM)
Clostridioides difficile [5]
  MIC: < 2 ng/mL
Clostridioides difficile [6]
  MIC: < 2 ng/mL
Clostridioides difficile [7]
  MIC: > 256000 ng/mL
Clostridioides difficile [8]
  MIC: 0.9 ng/mL (≈ 1.09 nM)
Clostridioides difficile [9]
  MIC: < 2 ng/mL
Clostridioides difficile [10]
  MIC: 0.4 ng/mL (≈ 0.486 nM)
Clostridioides difficile [11]
  MIC: 0.9 ng/mL (≈ 1.09 nM)
Clostridioides difficile [12]
  MIC: 0.06 ng/mL (≈ 0.0729 nM)
Clostridioides difficile [13]
  MIC: < 2 ng/mL
Clostridioides difficile [14]
  MIC: < 2 ng/mL
Clostridioides difficile [15]
  MIC: < 2 ng/mL
Clostridioides difficile [16]
  MIC: 0.06 ng/mL (≈ 0.0729 nM)
Clostridioides difficile [17]
  MIC: 0.9 ng/mL (≈ 1.09 nM)
Clostridioides difficile [18]
  MIC: 0.9 ng/mL (≈ 1.09 nM)
Clostridioides difficile [19]
  MIC: > 256000 ng/mL
Clostridioides difficile [20]
  MIC: 0.06 ng/mL (≈ 0.0729 nM)
Clostridioides difficile [21]
  MIC: 4 ng/mL (≈ 4.86 nM)
Clostridioides difficile [22]
  MIC: > 32000 ng/mL
Clostridioides difficile [23]
  MIC: > 256000 ng/mL
Clostridioides difficile [24]
  MIC: < 2 ng/mL
Clostridioides difficile [25]
  MIC: < 2 ng/mL
Clostridioides difficile [26]
  MIC: 0.9 ng/mL (≈ 1.09 nM)
Clostridioides difficile [27]
  MIC: 0.9 ng/mL (≈ 1.09 nM)
Clostridioides difficile [28]
  MIC: < 2 ng/mL
Clostridioides difficile [29]
  MIC: < 2 ng/mL
Clostridioides difficile [30]
  MIC: 0.06 ng/mL (≈ 0.0729 nM)
Clostridioides difficile [31]
  MIC: 0.9 ng/mL (≈ 1.09 nM)
Clostridioides difficile [32]
  MIC: > 256000 ng/mL
Clostridioides difficile [33]
  MIC: 0.9 ng/mL (≈ 1.09 nM)
Clostridioides difficile [34]
  MIC: > 32000 ng/mL
Clostridioides difficile [35]
  MIC: 0.9 ng/mL (≈ 1.09 nM)
Clostridioides difficile [36]
  MIC: 0.9 ng/mL (≈ 1.09 nM)
Clostridioides difficile [37]
  MIC: 0.9 ng/mL (≈ 1.09 nM)
Clostridioides difficile [38]
  MIC: < 2 ng/mL
Clostridioides difficile [39]
  MIC: < 2 ng/mL
Clostridioides difficile [40]
  MIC: < 2 ng/mL
Clostridioides difficile [41]
  MIC: > 256000 ng/mL
Clostridioides difficile [42]
  MIC: > 32000 ng/mL
Clostridioides difficile [43]
  MIC: 0.06 ng/mL (≈ 0.0729 nM)
Clostridioides difficile [44]
  MIC: < 2 ng/mL
Clostridioides difficile [45]
  MIC: < 2 ng/mL
Clostridioides difficile [46]
  MIC: 0.9 ng/mL (≈ 1.09 nM)
Clostridioides difficile [47]
  MIC: 0.06 ng/mL (≈ 0.0729 nM)
Clostridioides difficile [48]
  MIC: > 32000 ng/mL
Clostridioides difficile [49]
  MIC: < 2 ng/mL
Clostridioides difficile [50]
  MIC: 0.9 ng/mL (≈ 1.09 nM)
